Laboratory results from publication PMC3751212 (Clinical Drug Investigation, 2013).
Read-outs that look alike come from different tables or passages of the source.

Assays:
[1] = format: in vivo, human; settings: for CL renal / AUC(0-inf) / Cmax / Tmax / AUC(0-t) / CL/F / Vd/F / half-life / k el: human, 20 mg; for CL renal: plasma and urine, CLR; for AUC(0-inf) / Cmax / Tmax / AUC(0-t) / CL/F / Vd/F / half-life / k el: plasma; for AUC(0-t): AUClast, fasted, n = 6; for CL/F: CLP/F; for Vd/F: Vz/F; for half-life: t½β; for k el: λz
How it was run: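 Single oral 20 mg tablet given fasted (8–10 h) to groups of six subjects stratified by iothalamate GFR (>80, 50–80, 30–50, ≤30 mL/min/1.73 m2). Heparinised blood was drawn pre-dose and 0.25–72 h post-dose; plasma was spun at 1,500×g, 4–8 °C, then frozen. AUClast used the trapezoidal rule, AUC∞ = AUClast + Clast/ke, and CLP/F = dose/AUC∞. Ratios to the healthy group came from ln-transformed ANOVA least-squares means with 90 % CI.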

[2] = Urine concentrations / urinary excretion of bilastine after a single oral dose; format: in vivo, human; settings: for Urine concentrations of bilastine: mean ± SD
How it was run: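 Subjects were grouped by iothalamate GFR (n = 6 each) and received one fasted oral 20 mg tablet. Urine was pooled over 0–12, 12–24, 24–48 and 48–72 h post-dose and kept refrigerated during each interval. Total volume was measured per interval, and aliquots were stored at −20 °C. Ae is the total unchanged drug over the whole collection, and CLR = Ae/AUC over a defined period.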

[3] = Safety evaluations; format: in vivo, human
How it was run: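 Four groups (n = 6) were assigned by iothalamate GFR: >80, 50–80, 30–50 and ≤30 mL/min/1.73 m2. Each subject took one oral 20 mg tablet with 200 mL water after an 8–10 h fast. ECG (12-lead) was recorded pre-dose, 1 and 24 h, with QTcF and QTcB. Vital signs were taken daily. Hematology, biochemistry and urinalysis were done at screening, pre-dose and 72 h. AEs were coded by MedDRA 11.0, and results summarised descriptively.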

[4] = tested on: histamine H1 receptor; settings: animal tissues with a high density of H1 receptors; cited from earlier work
[5] = tested on: 30 other receptors (including muscarinic receptors); settings: at a high concentration; cited from earlier work
[6] = tested on: histamine receptor subtypes H2, H3, and H4; settings: at a high concentration; cited from earlier work
[7] = tested on: human breast cancer resistance protein (BCRP); settings: cited from earlier work
[8] = tested on: organic anion transporter 1 (OAT1); settings: cited from earlier work
[9] = tested on: organic anion transporter 3 (OAT3); settings: cited from earlier work
[10] = tested on: organic cation transporter 2 (OCT2); settings: cited from earlier work
[11] = single 80 mg oral dose; 95 % CI 3,174.7–6278.4; cited from earlier work
[12] = compared among the renal impairment groups; cited from earlier work
[13] = doses up to 40 mg; cited from earlier work
[14] = cited from earlier work
[15] = group 2: mild vs group 1: healthy
[16] = group 3: moderate vs group 1: healthy
[17] = group 4: severe vs group 1: healthy
[18] = po, Group 1: healthy, single oral 20 mg, mean ± SD
[19] = po, Group 2: mild, single oral 20 mg, mean ± SD
[20] = po, Group 3: moderate, single oral 20 mg, mean ± SD
[21] = po, Group 4: severe, single oral 20 mg, mean ± SD
[22] = oral, geometric LS mean, Test group 2: mild, ANOVA
[23] = oral, geometric LS mean, Test group 4: severe, ANOVA

Which Clast ([1]; Group 1: healthy, single oral 20 mg, mean ± SD) does the source give for `CCOCCn1c(C2CCN(CCc3ccc(C(C)(C)C(=O)O)cc3)CC2)nc2ccccc21` [bilastine, 2-[4-(2-(4-(1-(2-ethoxyethyl)-1H-benzimidazol-2-yl)piperidin-1-yl)ethyl)phenyl]-2-methylpropionic acid] here?
Its Clast is 0.3 ± 0.1 ng/mL.

What about the Clast ([1]; Group 2: mild, single oral 20 mg, mean ± SD) of the same compound?
The Clast was 0.8 ± 0.3 ng/mL.

And the Clast ([1]; Group 3: moderate, single oral 20 mg, mean ± SD)?
The Clast was 0.4 ± 0.1 ng/mL.

And the Clast ([1]; Group 4: severe, single oral 20 mg, mean ± SD)?
Its Clast is 1.5 ± 1.1 ng/mL.

And the “amount in the plasma after 24 h relative to Cmax” value ([1]; all the groups, single oral 20 mg)?
The value was “less than 5 % of the Cmax”.

And the “AUClast, geometric mean ratio” value [1, 15]?
Its value is 1.34.

What about the “AUC∞, geometric mean ratio” value [1, 15] of the same compound?
Its value is 1.36.

What about the “Cmax, geometric mean ratio” value [1, 15] of the same compound?
The value was 1.24.

And the “tmax, difference of median values” [1, 15]?
Its value is 0.00.

What about the “AUClast, geometric mean ratio” value [1, 16] of the same compound?
The value was 1.94.

What about the “AUC∞, geometric mean ratio” value [1, 16] of the same compound?
Its value is 1.94.

What about the “Cmax, geometric mean ratio” value [1, 16] of the same compound?
The value was 2.00.

And the “tmax, difference of median values” [1, 16]?
Its value is 0.75.

And the “AUClast, geometric mean ratio” value [1, 17]?
Its value is 2.11.

And the “AUC∞, geometric mean ratio” value [1, 17]?
The value was 2.15.

And the “Cmax, geometric mean ratio” value [1, 17]?
The value was 1.59.

And the “tmax, difference of median values” [1, 17]?
The value was 0.00.

What about the CL renal [1, 18] of the same compound?
The CL renal was 145 mL/min.

And the CL renal [1, 19]?
Its CL renal is 116 mL/min.

And the CL renal [1, 20]?
The CL renal was 91.5 mL/min.

What about the CL renal [1, 21] of the same compound?
The CL renal was 67.2 mL/min.

What about the AUC(0-inf) [1, 22] of the same compound?
Its AUC(0-inf) is 959 ng·h/mL.

What about the AUC(0-inf) [1, 23] of the same compound?
Its AUC(0-inf) is 1510 ng·h/mL.

What about the Cmax [1, 22] of the same compound?
The Cmax was 167 ng/mL.

And the Cmax [1, 23]?
The Cmax was 214 ng/mL.

And the Tmax ([1]; oral, median, Reference (group 1: healthy))?
The Tmax was 1.5 h.

And the Tmax ([1]; oral, median, Test group 2: mild)?
Its Tmax is 1.5 h.

And the Tmax ([1]; oral, median, Test group 3: moderate)?
The Tmax was 2.25 h.

What about the Tmax ([1]; oral, median, Test group 4: severe) of the same compound?
The Tmax was 1.5 h.

What about the AUC(0-t) ([1]; po, Group 1: healthy (GFR >80), single oral 20 mg, mean ± SD) of the same compound?
Its AUC(0-t) is 733 ± 260 ng·h/mL.

And the AUC(0-t) ([1]; po, Group 2: mild renal insufficiency (GFR 50–80), single oral 20 mg, mean ± SD)?
Its AUC(0-t) is 947 ± 148 ng·h/mL.

What about the AUC(0-t) ([1]; po, Group 3: moderate renal insufficiency (GFR 30–50), single oral 20 mg, mean ± SD) of the same compound?
The AUC(0-t) was 1380 ng·h/mL.

And the AUC(0-t) ([1]; po, Group 4: severe renal insufficiency (GFR ≤30), single oral 20 mg, mean ± SD)?
Its AUC(0-t) is 1650 ng·h/mL.

And the AUC(0-inf) [1, 18]?
Its AUC(0-inf) is 737 ± 261 ng·h/mL.

What about the AUC(0-inf) [1, 19] of the same compound?
The AUC(0-inf) was 967 ± 140 ng·h/mL.

What about the AUC(0-inf) [1, 20] of the same compound?
The AUC(0-inf) was 1380 ng·h/mL.

And the AUC(0-inf) [1, 21]?
The AUC(0-inf) was 1710 ng·h/mL.

And the CL/F [1, 18]?
The CL/F was 495 mL/min.

What about the CL/F [1, 19] of the same compound?
The CL/F was 351 mL/min.

What about the CL/F [1, 20] of the same compound?
Its CL/F is 248 mL/min.

What about the CL/F [1, 21] of the same compound?
The CL/F was 271 mL/min.

And the Cmax [1, 18]?
The Cmax was 144 ± 57.8 ng/mL.

And the Cmax [1, 19]?
The Cmax was 172 ± 45 ng/mL.

What about the Cmax [1, 20] of the same compound?
Its Cmax is 271 ± 30.4 ng/mL.

And the Cmax [1, 21]?
Its Cmax is 229 ± 81.8 ng/mL.

What about the Vd/F [1, 18] of the same compound?
Its Vd/F is 383 ± 122 L.

What about the Vd/F [1, 19] of the same compound?
The Vd/F was 462 ± 244 L.

And the Vd/F [1, 20]?
Its Vd/F is 223 ± 55.7 L.

What about the Vd/F [1, 21] of the same compound?
The Vd/F was 351 ± 193 L.

And the Tmax ([1]; po, Group 1: healthy, single oral 20 mg, median (range))?
The Tmax was 1.5 h.

What about the Tmax ([1]; po, Group 2: mild, single oral 20 mg, median (range)) of the same compound?
Its Tmax is 1.5 h.

What about the Tmax ([1]; po, Group 3: moderate, single oral 20 mg, median (range)) of the same compound?
The Tmax was 2.25 h.

And the Tmax ([1]; po, Group 4: severe, single oral 20 mg, median (range))?
Its Tmax is 1.5 h.

What about the half-life [1, 18] of the same compound?
The half-life was 9.26 ± 2.79 h.

And the half-life [1, 19]?
The half-life was 15.1 ± 7.66 h.

And the half-life [1, 20]?
Its half-life is 10.5 ± 2.34 h.

What about the half-life [1, 21] of the same compound?
The half-life was 18.4 ± 11.4 h.

And the k el [1, 18]?
The k el was 2.21e-05 s⁻¹.

What about the k el [1, 19] of the same compound?
Its k el is 1.65e-05 s⁻¹.

And the k el [1, 20]?
Its k el is 1.92e-05 s⁻¹.

And the k el [1, 21]?
The k el was 1.39e-05 s⁻¹.

And the “Urine concentrations of bilastine” value ([2]; 0–12 h, Group 1: healthy, single oral 20 mg)?
Its value is 4,387.5 ± 3,358.4 ng/mL.

What about the “Urine concentrations of bilastine” value ([2]; 0–12 h, Group 2: mild) of the same compound?
Its value is 4,824.1 ± 2,073.0 ng/mL.

What about the “Urine concentrations of bilastine” value ([2]; 0–12 h, Group 3: moderate) of the same compound?
Its value is 7,184.3 ± 3,843.4 ng/mL.

What about the “Urine concentrations of bilastine” value ([2]; 0–12 h, Group 4: severe) of the same compound?
The value was 3,469.8 ± 2,066.2 ng/mL.

What about the “Urine concentrations of bilastine” value ([2]; 12–24 h, Group 1: healthy) of the same compound?
Its value is 531.7 ± 342.0 ng/mL.

And the “Urine concentrations of bilastine” value ([2]; 12–24 h, Group 2: mild)?
The value was 597.7 ± 159.2 ng/mL.

What about the “Urine concentrations of bilastine” value ([2]; 12–24 h, Group 3: moderate) of the same compound?
Its value is 472.9 ± 221.9 ng/mL.

What about the “Urine concentrations of bilastine” value ([2]; 12–24 h, Group 4: severe) of the same compound?
Its value is 813.0 ± 567.5 ng/mL.

And the “Urine concentrations of bilastine” value ([2]; 24–48 h, Group 1: healthy)?
The value was 103.4 ± 38.6 ng/mL.

What about the “Urine concentrations of bilastine” value ([2]; 24–48 h, Group 2: mild) of the same compound?
Its value is 159.3 ± 43.3 ng/mL.

What about the “Urine concentrations of bilastine” value ([2]; 24–48 h, Group 3: moderate) of the same compound?
The value was 126.7 ± 81.1 ng/mL.

What about the “Urine concentrations of bilastine” value ([2]; 24–48 h, Group 4: severe) of the same compound?
The value was 260.4 ± 212.1 ng/mL.

And the “Urine concentrations of bilastine” value ([2]; 48–72 h, Group 1: healthy)?
The value was 20.9 ± 10.0 ng/mL.

And the “Urine concentrations of bilastine” value ([2]; 48–72 h, Group 2: mild)?
Its value is 49.3 ± 40.7 ng/mL.

And the “Urine concentrations of bilastine” value ([2]; 48–72 h, Group 3: moderate)?
Its value is 30.3 ± 7.4 ng/mL.

And the “Urine concentrations of bilastine” value ([2]; 48–72 h, Group 4: severe)?
The value was 97.8 ± 69.3 ng/mL.

What about the “time by which urinary excretion was essentially complete” value ([2]; single oral 20 mg, most excreted in the first 12 h) of the same compound?
Its value is “up to 72 h”.

What about the tolerability ([3]; 20 mg oral dose, healthy and renally impaired subjects) of the same compound?
The tolerability was “well-tolerated”.

And the “subjects with outlier ECG results” value ([3]; all 24 subjects, single oral 20 mg)?
The value was 20.8%.

What about the “subjects with outlier ECG results” value ([3]; each of the mild, moderate, and severe impairment groups) of the same compound?
The value was 16.7%.

What about the “subjects with outlier ECG results” value ([3]; healthy group) of the same compound?
The value was 33.3%.

And the “mean blood glucose concentration” value ([3]; mildly impaired group, end of study, reference range 60–115 mg/dL)?
The value was 120.8 mg/dL.

What about the “affinity for H1 receptors relative to cetirizine” value [4] of the same compound?
The value was “three times higher”.

And the “affinity for H1 receptors relative to fexofenadine” value [4]?
The value was “five times higher”.

And the “affinity for 30 other receptors” value [5]?
Its value is “does not show affinity”.

What about the “affinity for histamine receptor subtypes H2, H3, and H4” value [6] of the same compound?
The value was “does not show affinity”.

What about the “substrate of BCRP” value [7] of the same compound?
Its value is “not a substrate”.

And the “substrate of OAT1” value [8]?
Its value is “not a substrate”.

What about the “substrate of OAT3” value [9] of the same compound?
Its value is “not a substrate”.

What about the “substrate of OCT2” value [10] of the same compound?
Its value is “not a substrate”.

And the “AUC∞, mean estimated exposure (safety margin)” value [11]?
Its value is 4,225.6 ng·h/mL.

And the plasma protein binding [12]?
The plasma protein binding was “comparable values were found among the renal impairment groups”.

And the “sedative or psychomotor effects” value [13]?
Its value is “No sedative or psychomotor effects were detected”.

And the metabolism [14]?
Its metabolism is “not metabolized”.
